Experimental data reported in PMC4469273 (Current pharmaceutical biotechnology, 2014).

Tests used:
[1] = tested on: HUVEC infected with Staphylococcus aureus; assay: Transmission electron microscopy of infected HUVEC; assay type: cell-based, human; details: 10 μmol/L, 18-20 h pretreatment, infected 2 h
Outline: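 Coverslip HUVEC (3 × 10^5/ml) pretreated 18-20 h with PEG vehicle or test compound, infected with S. aureus (MOI 30, 2 h, 37°C). Lysostaphin/gentamicin removal (45 min), then 24 h in antibiotic medium. Fixed in 2.5% glutaraldehyde/2.0% paraformaldehyde/2 mmol/L Ca/1 mmol/L Mg; post-fixed in 1% OsO4/1.5% ferrocyanide in 0.1 mol/L cacodylate. Ethanol/propylene oxide dehydration, resin embedding. Ultrathin sections stained with uranyl acetate/lead citrate, imaged at 120 kV.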

HUVEC invasion by NRS123 = assay: Invasion assay with community-acquired MRSA strain; assay type: cell-based, human; details: 10 μmol/L, 18-20 h pretreatment
Outline: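 Attachment Factor-coated dishes seeded with HUVEC, pretreated 18-20 h with test compound or matched vehicle. Stocks were 5 mmol/L in DMSO or PEG, diluted to 1 mmol/L in solvent, then into EndoGRO-LS. Unlabeled saline-washed NRS123 at MOI 1440 (1 h, 37°C). Extracellular bacteria killed with 20 μg/ml lysostaphin/50 μg/ml gentamicin (45 min). Cells lysed with 1% saponin/PBS (20 min); dilutions plated on TSA (16 h), CFU/ml counted.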

[2] = tested on: vinculin-containing adhesion complexes in HUVEC; assay: Vinculin-containing adhesion complexes, immunofluorescence; assay type: cell-based, human; details: 10 μmol/L, 18-20 h; vehicle control 64%
Outline: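 HUVEC at 3 × 10^4 on Attachment Factor-coated glass-bottom dishes, treated 18-20 h with DMSO vehicle or test compound. Fixed, then permeabilized/blocked (0.1% Triton/1% BSA). Stained with anti-vinculin (1:25), then rabbit anti-mouse Alexa Fluor 488 (1:250). Confocal imaging at 63X water immersion; Z-stack maximum projections. Percentage of cells with adhesion complexes from 100-200 cells/treatment in random fields; χ2 test.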

MSSA (ATCC 29213) = assay: Bactericidal activity assay, MSSA; assay type: cell-based, Staphylococcus aureus; details: 10 μmol/L; for CFU/ml (×10^10± SEM), Compound: 1 h, 1.2 × 10^8 CFU/ml incubated, N = 3
Outline: (§1)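 Washed S. aureus (overnight TSB at 225 rpm, 37°C; subcultured; saline-washed), 1.2 × 10^8 CFU/ml, incubated with test compound or vehicle control in EndoGRO-LS medium (1 h, 5% CO2, 37°C). Serial dilutions plated on tryptic soy agar (18-20 h, 37°C); colonies counted and CFU/ml calculated.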

[3] = tested on: HUVEC invasion by MRSA252 NRS71; assay: Invasion assay with hospital MRSA strain; assay type: cell-based, human; details: 10 μmol/L, 18-20 h pretreatment
Outline: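 HUVEC pretreated 18-20 h with test compound or vehicle. MRSA252 NRS71 labeled through protein A with rabbit anti-mouse IgG Alexa Fluor 488 (final 8 μg/ml, RT, 20 min), washed, set to 3×10^8 CFU/ml. Infection at MOI 1440 (1 h, 37°C, 5% CO2), then lysostaphin (20 μg/ml)/gentamicin (50 μg/ml) for 45 min. Cells scraped and fixed in 1% BSA/0.74% formaldehyde; MFI from 1500 FSC/SSC-gated cells, as % control.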

HUVEC = assay: Cytotoxicity assay; assay type: cell-based, human; details: 10 μmol/L; for Mean fluorescence intensity (×10^4± SEM), Compound: PI fluorescence, N = 3
Outline: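 HUVEC plated and compound-treated as for invasion: 1×10^5 cells/ml in 35 mm dishes or 1×10^4 cells/ml in 96-well plates, Attachment Factor-coated. Cells scraped and washed in FACS buffer (2% BSA/0.1% sodium azide/PBS). Brief incubation with propidium iodide at 0.5 mg/ml, then fluorescence read at once on Accuri C6 flow cytometer; MFI reported.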

NRS123 = assay: Bactericidal activity assay, NRS123; assay type: cell-based, Staphylococcus aureus
Outline: as §1

[4] = tested on: actin stress fibers in HUVEC; assay: Actin stress fiber disassembly, immunofluorescence; assay type: cell-based, human; details: 10 μmol/L, 18-20 h, infected 1 h
Outline: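 HUVEC (3 × 10^5/ml, Attachment Factor-coated glass-bottom dishes) pretreated 18-20 h with PEG vehicle or test compound. Infected with S. aureus (MOI 1200, 1 h, 5% CO2, 37°C), PBS-washed, fixed in 4% paraformaldehyde (30 min), then permeabilized/blocked in 0.1% Triton/1% BSA. Stained with Alexa Fluor 488 phalloidin (1:40), imaged by confocal (40X water immersion). Scored as % cells lacking stress fibers, 100-200 cells/treatment from random fields; χ2 test.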

β1 integrin subunit = assay: β1 integrin surface expression, flow cytometry; assay type: cell-based, human; details: 10 μmol/L, 18-20 h, vs vehicle control
Outline: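 Following 18-20 h pretreatment (DMSO vehicle or test compound), integrin recycling stopped at 4°C for 15 min. Cells scraped and washed in FACS buffer, stained with PE-conjugated anti-β1 (30 min, on ice), then fixed in FACS buffer with 4% paraformaldehyde. PE MFI measured on 600 FSC-A/SSC-A-gated cells; expressed as percent control; Mann-Whitney Rank Sum test.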

[5] = tested on: HUVEC adhesion to human fibronectin; assay: Fibronectin adhesion assay; assay type: cell-based; details: 10 μmol/L, 18-20 h; vehicle control 24±4%
Outline: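 Compound or DMSO vehicle applied to HUVEC for 18-20 h (invasion-assay plating). Wells coated with human fibronectin (20 μg/ml, 2 h, 37°C) and blocked with 2% BSA (30 min, RT). Scraped cells counted by flow cytometry for input, re-plated 2 h at 37°C/5% CO2. After PBS washes, adherent cells trypsinized, fixed, counted; normalized to input. Two pooled experiments, n=8/treatment.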

MRSA252 NRS71 = assay: Bactericidal activity assay, MRSA252 NRS71; assay type: cell-based, Staphylococcus aureus; details: 10 μmol/L
Outline: as §1

[6] = tested on: HUVEC invasion by S. aureus ATCC 29213 (MSSA); assay: Invasion assay: HUVEC infected with Alexa Fluor 488-labeled MSSA, flow cytometry; assay type: cell-based, human; details: for Internalized bacteria (% vehicle control ± SEM), RSM structural analog: N = 5
S. aureus pneumonia = details: cited from earlier work
[7] = tested on: endothelial cell invasion by S. aureus; details: cited from earlier work

COc1ccc(C2CC(c3ccccc3)=NN2c2ccc(S(N)(=O)=O)cc2)cc1 (stereo not shown) [ML 141, 4-[3-(4-methoxyphenyl)-5-phenyl-3,4-dihydropyrazol-2-yl]benzenesulfonamide]
Organelles 24 h post-invasion (ultrastructure) [1]: remained intact
Filopodia at the host cell membrane in response to bacteria ([1]; 24 h post-invasion): not detected
Invasion by NRS123 (HUVEC invasion by NRS123): inhibited invasion
HUVEC with vinculin-containing adhesion complexes [2]: 37%
Bactericidal activity against MSSA (MSSA (ATCC 29213)): Bactericidal activity was not detected
CFU/ml (×10^10± SEM), Compound (MSSA (ATCC 29213)): 1.8 ± 0.6 CFU/ml ×10^10
Invasion by MRSA252 NRS71 [3]: inhibited invasion
Mean fluorescence intensity (×10^4± SEM), Compound (HUVEC): 2.1 ± 0.3 ×10^4
Cytotoxicity in HUVEC (HUVEC; incubated 1 h): Cytotoxicity was not detected
Bactericidal activity against NRS123 (NRS123; 10 μmol/L): Bactericidal activity was not detected
CFU/ml recovered, NRS123 (NRS123; 1.2 × 10^8 CFU/ml incubated, vehicle control 4.5 × 10^10 ±0.6): 5.6 × 10^10 ±1.5 CFU/ml
Actin stress fibers in infected cells [4]: remained intact
Expression of β1 (β1 integrin subunit): No difference
HUVEC adhesion to fibronectin [5]: 14±2%
Bactericidal activity against MRSA252 NRS71 (MRSA252 NRS71): Bactericidal activity was not detected
CFU/ml recovered, MRSA252 NRS71 (MRSA252 NRS71; 1 h, 1.2 × 10^8 CFU/ml incubated): 1.9 × 10^10 ±0.2 CFU/ml
Mean fluorescence intensity in washout samples (reversibility) ([6]; 10 μmol/L 1 h pretreatment, media replaced with vehicle 40 min prior to invasion): returned to baseline
Mean fluorescence intensity compared to vehicle control ([6]; 10 μmol/L, 18-20 h pretreatment, 1 h infection): lower

NS(=O)(=O)c1ccc(N2N=C(c3ccccc3)CC2c2ccc3c(c2)OCO3)cc1 (stereo not shown) [RSM 05]
CFU/ml (×10^10± SEM), Compound (MSSA (ATCC 29213)): 1.6 ± 0.3 CFU/ml ×10^10
Mean fluorescence intensity (×10^4± SEM), Compound (HUVEC): 3.9 ± 0.2 ×10^4
Internalized bacteria (% vehicle control ± SEM), RSM structural analog ([6]; 10 μmol/L): 38 ± 3 % ^††

COc1ccc(C2=NN(c3ccc(S(N)(=O)=O)cc3)C(c3ccc4c(c3)OCO4)C2)cc1 (stereo not shown) [RSM 06]
CFU/ml (×10^10± SEM), Compound (MSSA (ATCC 29213)): 1.0 ± 0.3 CFU/ml ×10^10
Mean fluorescence intensity (×10^4± SEM), Compound (HUVEC): 2.8 ± 0.1 ×10^4
Internalized bacteria (% vehicle control ± SEM), RSM structural analog ([6]; 10 μmol/L): 23 ± 1 % ^†††

COc1ccc(C2=NN(c3ccc(S(N)(=O)=O)cc3)C(c3ccccc3)C2)cc1 (stereo not shown) [RSM 07]
CFU/ml (×10^10± SEM), Compound (MSSA (ATCC 29213)): 2.8 ± 0.3 CFU/ml ×10^10
Mean fluorescence intensity (×10^4± SEM), Compound (HUVEC): 2.5 ± 0.4 ×10^4
Internalized bacteria (% vehicle control ± SEM), RSM structural analog ([6]; 10 μmol/L): 34 ± 2 % ^††

COc1ccc(C2CC(c3ccccc3)=NN2c2ccc(S(N)(=O)=O)cc2)cc1OC (stereo not shown) [RSM 15]
CFU/ml (×10^10± SEM), Compound (MSSA (ATCC 29213)): 2.0 ± 0.2 CFU/ml ×10^10
Mean fluorescence intensity (×10^4± SEM), Compound (HUVEC): 4.0 ± 0.4 ×10^4
Internalized bacteria (% vehicle control ± SEM), RSM structural analog ([6]; 10 μmol/L): 45 ± 1 % ^†††

COc1ccc(C2=NN(c3ccc(S(N)(=O)=O)cc3)C(c3ccc(OC)c(OC)c3)C2)cc1 (stereo not shown) [RSM 16]
CFU/ml (×10^10± SEM), Compound (MSSA (ATCC 29213)): 1.8 ± 0.4 CFU/ml ×10^10
Mean fluorescence intensity (×10^4± SEM), Compound (HUVEC): 1.4 ± 0.2 ×10^4
Internalized bacteria (% vehicle control ± SEM), RSM structural analog ([6]; 10 μmol/L): 63 ± 4 % ^†††

COc1ccc(C2C(C)C(c3ccccc3)=NN2c2ccc(S(N)(=O)=O)cc2)cc1 (stereo not shown) [RSM 19]
Mean fluorescence intensity (×10^4± SEM), Compound (HUVEC): 2.6 ± 0.01 ×10^4
Internalized bacteria (% vehicle control ± SEM), RSM structural analog ([6]; 10 μmol/L): 61 ± 2 % ^††

COCCOc1ccc(C2=NN(c3ccc(S(N)(=O)=O)cc3)C(c3ccc(Cl)cc3)C2)cc1 (stereo not shown) [RSM 20]
CFU/ml (×10^10± SEM), Compound (MSSA (ATCC 29213)): 2.1 ± 0.4 CFU/ml ×10^10
Mean fluorescence intensity (×10^4± SEM), Compound (HUVEC): 2.1 ± 0.2 ×10^4
Internalized bacteria (% vehicle control ± SEM), RSM structural analog ([6]; 10 μmol/L): 61 ± 4 % ^††

COc1ccc(C2C3Cc4ccccc4C3=NN2c2ccc(S(N)(=O)=O)cc2)cc1 (stereo not shown) [RSM 21]
CFU/ml (×10^10± SEM), Compound (MSSA (ATCC 29213)): 3.0 ± 0.2 CFU/ml ×10^10
Mean fluorescence intensity (×10^4± SEM), Compound (HUVEC): 2.8 ± 0.09 ×10^4
Internalized bacteria (% vehicle control ± SEM), RSM structural analog ([6]; 10 μmol/L): 79 ± 3 % ^†

CCC(C)(C)C(=O)O[C@H]1C[C@@H](C)C=C2C=C[C@H](C)[C@H](CC[C@@H]3C[C@@H](O)CC(=O)O3)[C@H]21 [simvastatin]
Survival in a murine model of pneumonia (S. aureus pneumonia): improved survival
Endothelial cell invasion by S. aureus [7]: decreased
